# Compound activity: PubChem BioAssay, Broad Institute
# T cruzi growth-1: T. cruzi intracellular proliferation inhibitors, primary screen, cell-based, beta-gal Tulahuen parasites, NIH3T3 host, luminescence; 5.9% of 77,000 active; inhibition, % at 8.34 µM; T. cruzi beta-gal in NIH3T3, GalScreen luminescence, 90 h;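 active = mean inhibition above about 93%, with at least 55% of replicates each passing it, limit read from the data, passing the limit was not always enough; inconclusive = only one of those two conditions holds; inactive = neither condition holds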
# KDM4C inh: inhibitors of GASC-1 (KDM4C) histone demethylase, primary screen, biochemical, single concentration HTS. Lysine-specific demethylase 4C (Homo sapiens), Q9H3R0. 0.15% of 96,000 active. GST-KDM4C 2-372, H3K9me3 peptide, LANCE TR-FRET. inhibition, % at 12.5 µM;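 active = mean replicate inhibition above about 25%, with at least 55% of replicates also reaching it, limit read from the data, passing the limit was not always enough; inconclusive = only one of those two conditions met; inactive = neither condition met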
#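 reagent = H3K9me3 peptide substrate, Fe(II), 2-oxoglutarate | system = GST-tagged GASC-1 (JMJD2C) catalytic fragment, aa 2-372 | amount = enzyme final amount 10 nM | read-out = Fall in 671/618 emission ratio as inhibition | medium = HEPES buffer, pH 7.5, plus ascorbate | schedule = 30 min reaction, 60 min detection, RT | measured by = LANCE TR-FRET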
# IDH1 R132H inh: inhibitors of IDH1 R132H reductase, primary screen, biochemical, plate reader, single point; inhibition, % at 10 µM; diaphorase/resazurin fluorescence, 60 min; AID 624101, 2012; Isocitrate dehydrogenase [NADP] cytoplasmic (Homo sapiens), O75874; 0.18% of 70,000 active; in the data active = inhibition above about 34%; inconclusive = no clear call, values can overlap the other calls; inactive = below about 11%;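 note: 0% = DMSO and 100% = no enzyme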
# Target sequence (O75874 whole entry R132H): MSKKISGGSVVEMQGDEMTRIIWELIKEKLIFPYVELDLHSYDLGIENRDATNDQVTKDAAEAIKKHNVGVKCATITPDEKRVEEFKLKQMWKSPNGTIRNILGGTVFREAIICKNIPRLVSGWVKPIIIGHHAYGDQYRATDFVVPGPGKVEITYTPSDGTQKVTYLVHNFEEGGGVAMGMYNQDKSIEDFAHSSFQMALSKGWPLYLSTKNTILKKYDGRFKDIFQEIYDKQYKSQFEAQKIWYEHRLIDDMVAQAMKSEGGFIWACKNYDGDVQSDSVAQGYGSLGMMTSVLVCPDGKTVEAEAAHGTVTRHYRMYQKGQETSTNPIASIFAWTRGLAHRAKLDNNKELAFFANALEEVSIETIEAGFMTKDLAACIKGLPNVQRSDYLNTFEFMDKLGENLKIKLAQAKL
# T cruzi growth-2: T. cruzi intracellular proliferation inhibitors, confirmation, cell-based, NIH3T3 host, beta-gal parasite, luminescence, cherry-pick | shares compounds with T cruzi growth-1 | T. cruzi beta-gal in NIH3T3, GalScreen luminescence, 90 h | inhibition, % at 8.35 µM | 72% of 5,600 active;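 active = mean replicate inhibition above about 95% and at least 55% of replicates individually reaching it, limit read from the data; inconclusive = only one of the two criteria is met; inactive = neither criterion is met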
# T cruzi growth-3: inhibitors of intracellular T. cruzi replication, confirmation, NIH3T3 host cells, beta-gal parasites, cherry-pick, set 2; AID 651740, 2012; 21% of 5,600 active; inhibition, % at 2.09 µM; T. cruzi beta-gal in NIH3T3, GalScreen luminescence, 90 h; shares compounds with T cruzi growth-1;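 active = mean inhibition above about 95%, with at least 55% of replicates also reaching it, limit read from the data; inconclusive = meets just one of the two conditions; inactive = meets neither condition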;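 note: plate controls were neutral control median for no effect and positive control median for full effect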
# NIH3T3 tox: cytotoxicity in mouse NIH/3T3 fibroblasts, confirmation, cytotoxicity control for T. cruzi proliferation inhibitor project, cell-based, cherry-pick, single point. shares compounds with T cruzi growth-1. NIH/3T3 viability, CellTiter-Glo ATP luminescence, 90 h. cytotoxicity (signal decrease), % at 8.35 µM. 14% of 5,600 active. AID 651742, 2012;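 active = mean signal decrease across replicates above about 35% based on untreated-well scatter, with enough replicates individually passing, limit read from the data; inconclusive = no rule stated though some were filed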;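 note: 0% = median of neutral control wells and 100% = median of positive control wells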
# NIH3T3 tox 2: NIH/3T3 fibroblast cytotoxicity, confirmation, cytotoxicity control, cell-based, cherry-pick, single point, set 2. shares compounds with T cruzi growth-1. NIH/3T3 viability, CellTiter-Glo ATP luminescence, 90 h. 56% of 5,600 active. AID 651744, 2012. inhibition, % at 24.9 µM;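 active = mean loss of cell viability signal at or above a set limit, and enough replicates individually reaching it; inconclusive = meets only the mean limit or only the replicate share; inactive = meets neither condition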;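 note: 0% = median of neutral control wells and 100% = median of positive control wells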
# * = called active by the depositor; ? = inconclusive; / = no result shown; ! = not active in a repeat. Shown is part of a subset that was picked to be rich in hits.
SMILES,T cruzi growth-1,KDM4C inh,IDH1 R132H inh,T cruzi growth-2,T cruzi growth-3,NIH3T3 tox,NIH3T3 tox 2
CCS(=O)(=O)N1CCCCN2[C@H](CO)[C@@H](c3ccc(-c4ccccc4)cc3)[C@@H]2C1,63,-2,/,/,/,/,/
Cc1cccc(-c2ccc([C@H]3[C@H](CO)N4CCCCN(S(=O)(=O)c5cccc(C)c5)C[C@@H]34)cc2)c1,98*,0,/,91,101*,115*,106*
C[C@H]1CN([C@@H](C)CO)C(=O)c2cc(NS(=O)(=O)c3ccc(Cl)cc3)ccc2O[C@H]1CN(C)Cc1ccc(C(F)(F)F)cc1,129*,-4,-1,109*,72,32,103*
CCCN(C)C[C@@H]1OCCCC[C@H](C)Oc2ccc(NC(=O)C3CCCCC3)cc2C(=O)N([C@@H](C)CO)C[C@@H]1C,112*,-1,/,96*,71,10,24
Cc1ccc(S(=O)(=O)Nc2ccc3c(c2)C(=O)N([C@@H](C)CO)C[C@@H](C)[C@@H](CN(C)S(=O)(=O)c2ccc(C)cc2)OCCCC[C@@H](C)O3)cc1,91,0,1,/,/,/,/
C[C@@H]1CCCCO[C@H](CN(C)Cc2ccc(C(=O)O)cc2)[C@H](C)CN([C@H](C)CO)C(=O)c2cc(NS(=O)(=O)c3ccccc3)ccc2O1,12,0,3,/,/,/,/
CN(C)C(=O)c1ccc(-c2ccc3c(c2)[C@H]2[C@H](CCN2C(=O)C2CCCCC2)[C@@H](CO)N3C)cc1,/,5,/,/,/,/,/
O=C(c1ccccc1F)N1CC[C@@H]2[C@H]1c1cc(C#Cc3ccc(F)cc3)ccc1N[C@@H]2CO,67,-6,/,/,/,/,/
O=C(NCC1CCNCC1)/C(=N/O)c1ccccc1,/,/,1,/,/,/,/
O=C(Nc1ccccc1F)N[C@H]1CC[C@H](CCNC(=O)C2CCOCC2)O[C@@H]1CO,-6,3,0,/,/,/,/
O=C(CN1CCOCC1)N1CCCCN2[C@H](CO)[C@H](c3ccc(C#Cc4ccccc4)cc3)[C@@H]2C1,103*,0,/,106*,30,41*,67*
Cn1c(SCC(=O)N2CCc3ccccc32)nnc1-c1ccc(NC(=O)c2ccccc2Br)cc1,/,/,0,/,/,/,/
COc1ccc(NC(=O)N(C)C[C@@H]2Oc3ccc(NC(=O)CCCCCC(=O)Nc4ccccc4N)cc3C(=O)N([C@@H](C)CO)C[C@@H]2C)cc1,/,0,0,/,/,/,/
COc1ccc(CN2[C@H](CO)[C@@H]3c4ccccc4N(C(=O)Nc4ccc(F)cc4)C[C@@H]32)cc1,67,-1,/,/,/,/,/
C[C@H]1CCCCO[C@H](CN(C)S(=O)(=O)c2ccc(Cl)cc2)[C@@H](C)CN([C@@H](C)CO)C(=O)c2cc(NC(=O)Cc3ccccc3)ccc2O1,112*,1,/,103*,84,1,-3
O=C(CSc1nnc(-c2ccco2)o1)Nc1sc2c(c1C(=O)Nc1ccccc1)CCCC2,/,/,0,/,/,/,/
CO[C@@H](CN(C)C(=O)c1ccc2c(c1)OCO2)[C@H](C)CN([C@H](C)CO)S(=O)(=O)c1ccccc1,6,0,0,/,/,/,/
C[C@@H]1CN([C@@H](C)CO)S(=O)(=O)c2ccc(C3=CCCCC3)cc2O[C@@H]1CN(C)C(=O)Cc1ccncc1,97*,-2,/,89,59,19,32*
Cc1cccc(-c2ccc([C@H]3[C@H](CO)N4CCCCN(S(=O)(=O)c5cccs5)C[C@@H]34)cc2)c1,115*,-1,/,108*,78,29,105*
Cc1noc(C)c1S(=O)(=O)Nc1ccc2c(c1)C(=O)N([C@@H](C)CO)C[C@H](C)[C@@H](CN(C)Cc1ccc(C(=O)Nc3ccccc3N)cc1)OCCCC[C@@H](C)O2,66,-1,/,/,/,/,/
Cc1cccc(-c2ccc([C@@H]3[C@@H](CO)N4CCCCN(S(=O)(=O)c5cccs5)C[C@@H]34)cc2)c1,115*,-3,/,106*,32,44*,70*
CCS(=O)(=O)Nc1ccc2c(c1)C(=O)N(C)C[C@H](OC)[C@H](C)CN(C(C)=O)[C@@H](C)CO2,-31,1,0,/,/,/,/
